Laboratory results as given in publication PMC10187107 (Journal of Enzyme Inhibition and Medicinal Chemistry, 2023).
Values joined by “and” are separate entries in the source; they are usually repeats but may differ in a detail not shown here. Equal values may be shown once.

How the values were obtained:
[1] = target: T1, h3β-HSD2 (Homo sapiens, UniProt P26439); experiment: h3β-HSD2 activity, conversion of P5 to P4 in KGN cell homogenate; type: biochemical; conditions: for Residual h3β-HSD2 activity: 100 µM chemical, relative to DMSO control; for IC50: IC50, human 3β-HSD2, KGN cell homogenate, 0.2 µM P5, 0.2 mM NAD+, 30 min; for Mode action: human 3β-HSD2, vs. P5, mixed model and Lineweaver-Burk plot
T1 sequence (P26439 1-372): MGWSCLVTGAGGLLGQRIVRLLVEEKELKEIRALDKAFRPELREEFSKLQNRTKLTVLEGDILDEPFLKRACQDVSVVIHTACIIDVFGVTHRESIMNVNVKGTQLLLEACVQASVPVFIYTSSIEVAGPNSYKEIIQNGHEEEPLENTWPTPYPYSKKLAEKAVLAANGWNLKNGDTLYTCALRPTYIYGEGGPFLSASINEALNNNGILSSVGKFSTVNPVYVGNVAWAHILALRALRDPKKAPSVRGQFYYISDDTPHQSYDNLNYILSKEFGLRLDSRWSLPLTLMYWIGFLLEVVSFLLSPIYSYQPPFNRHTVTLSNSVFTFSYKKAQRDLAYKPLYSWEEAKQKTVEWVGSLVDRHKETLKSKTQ

[2] = target: T2, r3β-HSD1 (Rattus norvegicus, UniProt P22071); experiment: r3β-HSD1 activity, conversion of P5 to P4 in rat testicular microsome; type: biochemical; conditions: for Residual r3β-HSD1 activity: 100 µM chemical, relative to DMSO control; for IC50: IC50, rat 3β-HSD1, testicular microsome, 0.2 µM P5, 0.2 mM NAD+, 30 min; for increase of inhibitory effect relative to CUR: r3β-HSD1; for Mode action: rat 3β-HSD1, vs. P5, mixed model and Lineweaver-Burk plot
T2 sequence (P22071 1-373): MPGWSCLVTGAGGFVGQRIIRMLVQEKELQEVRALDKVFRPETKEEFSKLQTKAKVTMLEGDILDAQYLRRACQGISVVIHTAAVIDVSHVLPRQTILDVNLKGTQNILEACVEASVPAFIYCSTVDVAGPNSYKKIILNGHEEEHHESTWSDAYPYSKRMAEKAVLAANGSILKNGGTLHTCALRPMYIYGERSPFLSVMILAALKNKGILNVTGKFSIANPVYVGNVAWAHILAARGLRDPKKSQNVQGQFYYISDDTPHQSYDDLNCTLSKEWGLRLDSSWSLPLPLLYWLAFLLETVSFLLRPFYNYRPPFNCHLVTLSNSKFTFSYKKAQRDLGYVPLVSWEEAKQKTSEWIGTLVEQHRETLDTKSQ
Method in brief: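 Testes came from 90-day male Sprague-Dawley rats. Microsomes were isolated from homogenate in 0.25 M sucrose PBS (pH 7.2) by spins at 700, 14,500 and twice 105,000 ×g. Reactions used 5 µg microsomal protein, 0.2 µM P5 and 0.2 mM NAD+ in PBS for 30 min. […] P4 by HPLC-MS/MS with T-d5 internal standard; n = 4.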

[3] = cited from earlier work
[4] = system: human KGN cells; experiment: P4 output in human KGN cells under basal and FSK-stimulated conditions; type: cell-based; conditions: basal condition, 24 h
Method in brief: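 KGN human granulosa-like cells grown in DMEM/F12 with 10% FBS and 1% antibiotics at 37 °C, 5% CO2. Seeded at 1 × 10^6 cells/well and treated for 24 h with 0, 10, 20 or 40 µM test compound, either without forskolin (basal) or with 10 µM forskolin. P4 in the medium was quantified by HPLC-MS/MS. n = 4; one-way ANOVA with Dunnett's test vs control.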

[5] = ref GuideChem; cited from earlier work
[6] = system: human 11β-HSD2; conditions: cited from earlier work
[7] = system: human 17β-HSD3; conditions: cited from earlier work
[8] = system: human 11β-HSD1; conditions: cited from earlier work

Row | SMILES | Residual h3β-HSD2 activity [1] | Km ([1]; read-out: apparent Km, substrate P5, h3β-HSD2, Michaelis-Menten kinetics) [µM] | Km ([2]; read-out: apparent Km, substrate P5, r3β-HSD1, Michaelis-Menten kinetics) [µM] | Ki [1] [µM] | IC50 [1] [µM] | Mode action [1] | half-lives [3] [h] | lowest concentration that markedly decreased basal P4 output [4] [µM] | Ki [2] [µM] | Residual r3β-HSD1 activity [2] | IC50 [2] [µM] | increase of inhibitory effect relative to CUR [2] [fold] | Mode action [2] | LogP [5] | IC50 [6] | clearance from the body [3] | IC50 [7] | IC50 [8] | higher potency to inhibit r3β-HSD1 than h3β-HSD2 ([2]; r3β-HSD1 vs h3β-HSD2)
1 | COc1cc(CCC(O)CC(O)CCc2ccc(O)c(OC)c2)ccc1O (stereo not shown) [OHC, octahydrocurcumin] | ≥ 50 % of the control |  |  |  |  |  |  |  |  |  |  |  |  |  |  |  |  |  | 
2 | CC(=O)[C@H]1CC[C@H]2[C@@H]3CC=C4C[C@@H](O)CC[C@]4(C)[C@H]3CC[C@]12C [P5, pregnenolone] |  | 3.08 ± 0.81 | 0.32 ± 0.1 |  |  |  |  |  |  |  |  |  |  |  |  |  |  |  | 
3 | O=C(/C=C/c1ccc(O)cc1)CC(=O)/C=C/c1ccc(O)cc1 [BDMC, bisdemethoxycurcumin] | < 25 % of the control |  |  | 1.12 | 1.68 ± 0.39 | Competitive | 2 to 4 | 10 | 1.56 | < 20 % of the control | 1.22 ± 0.31 | 2 | Mixed |  |  |  |  |  | 
4 | COc1cc(CCC(=O)CC(=O)CCc2ccc(O)c(OC)c2)ccc1O [THC, tetrahydrocurcumin] | ≥ 50 % of the control |  |  |  | 109 ± 19.2 |  |  |  |  | around 50 % of the control | 103 ± 11.6 |  |  | 3.691 |  |  |  |  | 
5 | COc1cc(/C=C/C(=O)CC(=O)/C=C/c2ccc(O)c(OC)c2)ccc1O [CUR, curcumin] | < 25 % of the control |  |  |  |  | Mixed |  | 20 | 4.21 | < 20 % of the control | 4.06 ± 1.1 |  | Mixed | 3.37 | ~14.5 µM and 10 to 15 µM | rapid clearance | ~67.3 µM and > 50 µM | ~10 µM and 10 to 15 µM | about 3 fold
6 | COc1cc(/C=C/C(O)=C/C(=O)/C=C/c2ccc(O)cc2)ccc1O [DMC, demethoxycurcumin] | < 25 % of the control |  |  | 3.85 | 3.27 ± 0.38 | Mixed | 2 to 4 | 10 | 2.18 | < 20 % of the control | 2.15 ± 0.27 | 1 | Mixed |  |  |  |  |  | 
